Test [1] has as its target T1, Alpha-1A adrenergic receptor (Rattus norvegicus, UniProt P43140).
T1 sequence (P43140 whole entry): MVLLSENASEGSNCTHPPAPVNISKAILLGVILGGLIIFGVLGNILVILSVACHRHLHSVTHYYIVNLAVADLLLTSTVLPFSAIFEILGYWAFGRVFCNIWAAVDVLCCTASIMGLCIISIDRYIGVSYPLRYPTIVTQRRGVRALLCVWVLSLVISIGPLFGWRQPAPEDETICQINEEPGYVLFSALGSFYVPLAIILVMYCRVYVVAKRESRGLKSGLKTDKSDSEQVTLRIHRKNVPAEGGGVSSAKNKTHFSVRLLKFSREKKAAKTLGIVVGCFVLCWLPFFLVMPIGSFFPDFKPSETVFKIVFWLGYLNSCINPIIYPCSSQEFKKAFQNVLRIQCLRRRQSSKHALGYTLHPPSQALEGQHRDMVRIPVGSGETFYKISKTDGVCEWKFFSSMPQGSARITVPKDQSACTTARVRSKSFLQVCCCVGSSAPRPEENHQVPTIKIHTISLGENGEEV
Nature of the test: In vitro binding affinity towards alpha-1A adrenergic receptor of rat submaxillary gland in radioligand binding assay. An outline of the steps:
(§1)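 Radioligand binding at α1 subtypes: α1A from rat submaxillary gland, α1B hamster clone, α1D rat clone. Run essentially per an earlier method.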

In test [2] the target is T2, Alpha-1B adrenergic receptor (Mesocricetus auratus, UniProt P18841).
T2 sequence (P18841 whole entry): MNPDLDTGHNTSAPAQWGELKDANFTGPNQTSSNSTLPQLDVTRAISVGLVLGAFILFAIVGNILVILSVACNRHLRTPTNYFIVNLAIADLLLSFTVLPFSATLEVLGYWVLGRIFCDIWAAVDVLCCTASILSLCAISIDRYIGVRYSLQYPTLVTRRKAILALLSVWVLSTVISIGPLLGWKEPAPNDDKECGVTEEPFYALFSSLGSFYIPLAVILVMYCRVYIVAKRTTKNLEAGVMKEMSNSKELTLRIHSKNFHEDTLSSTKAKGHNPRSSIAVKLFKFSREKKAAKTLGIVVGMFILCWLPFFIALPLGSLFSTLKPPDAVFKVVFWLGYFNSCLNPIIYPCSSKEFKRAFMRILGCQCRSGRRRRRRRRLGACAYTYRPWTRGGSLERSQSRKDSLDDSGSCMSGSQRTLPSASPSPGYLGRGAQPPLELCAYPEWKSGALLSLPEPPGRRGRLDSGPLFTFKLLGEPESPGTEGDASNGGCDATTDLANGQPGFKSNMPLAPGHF
Nature of the test: In vitro binding affinity towards alpha-1B adrenergic receptor of hamster clone in radioligand binding assay. The test is classed as single protein. The essentials:
as §1

The target in test [3] is T3, Alpha-1D adrenergic receptor (Rattus norvegicus, UniProt P23944).
T3 sequence (P23944 whole entry): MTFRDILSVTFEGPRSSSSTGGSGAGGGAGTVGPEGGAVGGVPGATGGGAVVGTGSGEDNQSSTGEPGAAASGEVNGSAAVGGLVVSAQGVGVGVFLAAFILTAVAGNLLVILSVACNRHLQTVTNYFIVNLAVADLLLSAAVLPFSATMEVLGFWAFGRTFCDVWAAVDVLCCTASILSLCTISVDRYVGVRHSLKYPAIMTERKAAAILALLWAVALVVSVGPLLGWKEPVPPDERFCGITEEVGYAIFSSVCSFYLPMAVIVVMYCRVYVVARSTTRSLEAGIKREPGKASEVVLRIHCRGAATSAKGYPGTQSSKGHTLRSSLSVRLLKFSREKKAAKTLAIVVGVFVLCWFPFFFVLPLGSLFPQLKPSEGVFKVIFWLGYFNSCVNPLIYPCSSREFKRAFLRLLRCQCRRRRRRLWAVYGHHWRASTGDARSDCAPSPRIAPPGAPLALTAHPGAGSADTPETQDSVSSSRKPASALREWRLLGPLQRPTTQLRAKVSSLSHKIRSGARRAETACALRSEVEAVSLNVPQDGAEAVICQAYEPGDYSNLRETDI
Nature of the test: In vitro binding affinity towards alpha-1D adrenergic receptor of rat clone in radioligand binding assay. The essentials:
as §1

For test [4], the target named is T4, Alpha-1A adrenergic receptor (Oryctolagus cuniculus) (UniProt O02824).
T4 sequence (whole entry): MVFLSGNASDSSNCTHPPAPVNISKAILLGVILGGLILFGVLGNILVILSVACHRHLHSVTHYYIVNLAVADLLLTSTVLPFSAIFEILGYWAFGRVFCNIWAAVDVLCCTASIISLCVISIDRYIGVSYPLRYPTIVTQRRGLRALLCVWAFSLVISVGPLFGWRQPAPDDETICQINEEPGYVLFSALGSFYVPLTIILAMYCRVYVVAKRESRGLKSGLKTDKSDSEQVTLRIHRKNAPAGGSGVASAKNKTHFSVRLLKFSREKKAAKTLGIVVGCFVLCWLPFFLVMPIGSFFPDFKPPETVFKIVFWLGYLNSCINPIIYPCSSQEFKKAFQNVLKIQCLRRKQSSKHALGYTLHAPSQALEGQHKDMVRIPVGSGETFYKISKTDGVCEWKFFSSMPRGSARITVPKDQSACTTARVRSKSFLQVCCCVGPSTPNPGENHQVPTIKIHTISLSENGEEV
Nature of the test: Functional agonism of the compounds to constrict tissue containing the alpha-1A adrenergic receptor in rabbit urethra. Type of test: tissue-based. The essentials: (§2)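 α1-agonist dose–response curves in isolated tissue: rabbit urethra (α1A), rat spleen (α1B), rat aorta (α1D). Agonist potency and efficacy read from the concentration–response curves.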

Test [5] concerns the target T4, Alpha-1A adrenergic receptor (Oryctolagus cuniculus). Nature of the test: Efficacy relative to phenylephrine (PE) to constrict tissue containing the alpha-1A adrenergic receptor in rabbit urethra. The test is classed as functional, tissue-based. An outline of the steps:
as §2

The target of test [6] is Alpha adrenergic receptor 1A and 1B (Rattus norvegicus) (UniProt P15823+P43140). Nature of the test: Selectivity is ratio of pKi (binding affinity) of alpha-1B receptor to that of alpha-1A receptor. The test is classed as protein assay.
Chain of Alpha adrenergic receptor 1A and 1B (Rattus norvegicus) (P15823 whole entry, looked up, one chain of several): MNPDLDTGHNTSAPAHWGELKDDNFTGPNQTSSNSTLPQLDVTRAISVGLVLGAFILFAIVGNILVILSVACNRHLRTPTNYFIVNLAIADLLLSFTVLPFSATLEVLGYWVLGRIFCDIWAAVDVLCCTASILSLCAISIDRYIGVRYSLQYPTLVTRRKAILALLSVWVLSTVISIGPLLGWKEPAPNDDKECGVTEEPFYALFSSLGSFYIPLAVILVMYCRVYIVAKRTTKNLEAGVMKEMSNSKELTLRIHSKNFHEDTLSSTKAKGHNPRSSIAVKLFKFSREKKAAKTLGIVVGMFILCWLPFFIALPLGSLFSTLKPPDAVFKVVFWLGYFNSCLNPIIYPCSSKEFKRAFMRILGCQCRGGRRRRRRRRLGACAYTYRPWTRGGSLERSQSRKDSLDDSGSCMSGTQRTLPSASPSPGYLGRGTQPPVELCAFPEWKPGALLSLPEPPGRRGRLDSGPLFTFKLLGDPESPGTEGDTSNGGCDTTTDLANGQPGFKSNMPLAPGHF
Test [7] concerns the target Alpha adrenergic receptor 1A and 1D (Rattus norvegicus) (UniProt P23944+P43140). Nature of the test: Selectivity is ratio of pKi (binding affinity) of Alpha-1D to that of alpha1A. Type of test: protein assay.
Test [8] deals with Canis familiaris. Nature of the test: Uroselectivity was determined by measuring effective dose required for 20 mmHg increase of mean arterial pressure (MAP) in vivo in dog. Type of test: functional, Canis lupus familiaris, Artery. The essentials:
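Dog model recording intraurethral pressure (IUP) and mean arterial pressure (MAP) simultaneously. Increasing iv doses given, maximal effect of each dose taken. Doses giving a 5 mmHg rise in IUP (ED Δ5) or 20 mmHg rise in MAP (ED Δ20) were calculated, in nmol/kg ± SEM, n ≥ 4 (2 or 3 where footnoted).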

The species named for test [9] is Canis familiaris. Nature of the test: Ratio of MAP ED delta20 to that of IUP ED delta5.

From ChEMBL document CHEMBL1148329, “Synthesis and structure-activity studies on N-[5-(1H-imidazol-4-yl)-5,6,7,8-tetrahydro-1-naphthalenyl]methanesulfonamide, an imidazole-containing alpha(1A)-adrenoceptor agonist” (J Med Chem, 2004) come the findings set out here.

Regarding `CCS(=O)(=O)Nc1cccc(S(=O)(=O)c2c[nH]cn2)c1`, the Ki in [1], in test [2] and in test [3] was more than 10 µM in each case.
As for `CC(C)S(=O)(=O)Nc1cccc2c1CCCC2c1c[nH]cn1` (configuration not stated), the Ki in test [1] is 1.15 µM; in [2], more than 10 µM; in test [3] it was 2.04 µM. The molecule further showed a pD2 in test [4] of 5.17. In test [5], this molecule came in with an Efficacy of 74%. The Selectivity was more than 9 in [6] and 2 in test [7].
Consider `CCS(=O)(=O)Nc1cccc(Cc2c[nH]cn2)c1C`, for which the Ki in [1] is 0.129 µM; in test [2] it was 8.13 µM; in [3], 1 µM. Further, the “ED delta20” value in [8] was determined as 202 nM/kg. The Efficacy in [5] was determined as 69%. Moreover, the Selectivity in test [6] stood at 60; in test [7] it was 8. For the same molecule, the Ratio in [9] turned out to be 5.6.
In the case of `CCS(=O)(=O)Nc1cccc2c1SCCC2c1c[nH]cn1` (configuration not stated), the Ki in test [2] and in [3] was more than 10 µM in each case. Besides, the Selectivity in test [6] and in test [7] was 10 each time.
Consider `CCS(=O)(=O)Nc1cccc2c1CCCC2CNC` (configuration not stated), for which the Ki in test [1] is 1.38 µM; in [2], more than 10 µM; in [3] it was more than 10 µM. Further, the Selectivity in [6] and in test [7] was more than 7 in each case.
Take `CCS(=O)(=O)Nc1cc(C2CCCCC2)cc2c1CCCC2c1c[nH]cn1` (configuration not stated): the Selectivity is 3 in [6] and 2 in test [7].
In the case of `CCS(=O)(=O)Nc1cccc2c1CCCC2c1c[nH]c(C)n1` (configuration not stated), the Ki in test [2] and in [3] was more than 10 µM throughout. Besides, the Selectivity in [6] and in test [7] was more than 10 each time.
Turning to `CCS(=O)(=O)Nc1cccc(Sc2c[nH]cn2)c1`, the inhibition constant Ki in test [1], in test [2] and in [3] was more than 10 µM throughout.
For the molecule `CS(=O)(=O)Nc1ccc(Cl)c2c1CCCC2c1c[nH]cn1` (configuration not stated), the pD2 in test [4] was found to be 4.35. In addition, the Ki in test [2] was more than 10 µM. In addition, in [5], the Efficacy stood at 41%. The Selectivity is more than 20 in test [6] and 6 in [7].
For the molecule `CCS(=O)(=O)Nc1cccc(NC2=NCCN2)c1`, the Ki in [1] is 2.95 µM; in test [2], more than 10 µM; in test [3] it was 0.355 µM. Besides, the Selectivity in test [6] is more than 3; in [7], less than 0.04.
On the same counts, the results for `CCS(=O)(=O)Nc1cccc2c1CCCC2(O)c1c[nH]cn1` (configuration not stated) are more than 10 µM, more than 10 µM, more than 10 µM, 1 and 1.
In [4], `CS(=O)(=O)Nc1ccc(O)c2c1CCCC2c1c[nH]cn1` (configuration not stated) gave a pD2 of 4.61. Also, the Ki in test [2] and in test [3] was more than 10 µM in each case. In addition, the Efficacy in [5] turned out to be 34%. Further, the Selectivity in test [6] and in test [7] was more than 14 throughout.
`Cc1ccc(NS(C)(=O)=O)c2c1C(c1c[nH]cn1)CCC2` (configuration not stated): the pD2 in test [4] amounted to 4.4. In [2], this molecule gave a Ki of more than 10 µM. In addition, the Efficacy in test [5] was determined as 35%. The Selectivity in test [6] was more than 26; in [7], 7.
Consider `Cn1cncc1C1CCCc2c(NS(C)(=O)=O)cccc21` (configuration not stated), for which the Ki in [1], in test [2] and in test [3] was more than 10 µM in each case.
As to `CS(=O)(=O)Nc1cccc2c1CCCCC2c1c[nH]cn1` (configuration not stated), the pD2 in [4] was determined as 4.72. In test [5], this molecule came in with an Efficacy of 17%. Also, the results for the Selectivity in test [6] and in test [7] were more than 7 and 2, respectively.
In the case of `CCS(=O)(=O)Nc1cccc(-c2c[nH]cn2)c1`, the Ki in test [1], in test [2] and in test [3] was more than 10 µM throughout.
As to `CCS(=O)(=O)Nc1cccc(CC2CCCN2)c1` (configuration not stated), the Ki was 0.708 µM in test [1], more than 10 µM in test [2] and 0.501 µM in [3]. Also, in [4], the pD2 turned out to be 4.44. In [5], this molecule returned an Efficacy of 17%. For the same molecule, the Selectivity in test [6] was more than 10; in test [7], 1.
Turning to `CCS(=O)(=O)Nc1cccc(CC2CN=CN2)c1` (configuration not stated), the Ki was more than 10 µM in test [1], 10 µM in test [2] and 6.46 µM in [3].
Consider `CCS(=O)(=O)Nc1cc(F)cc2c1CCCC2c1c[nH]cn1` (configuration not stated), for which the Ki in [1] is 0.0832 µM; in test [2], more than 10 µM; in test [3], 3.63 µM. In addition, the Selectivity in [6] was more than 121; in test [7], 44.
For `CCCS(=O)(=O)Nc1cccc2c1CCCC2c1c[nH]cn1` (configuration not stated), in that order: 1.7 µM, more than 10 µM, more than 10 µM, more than 6 and more than 6.
On to `CCS(=O)(=O)Nc1cccc2c1COC2c1c[nH]cn1` (configuration not stated), for which the Ki in test [2] and in test [3] was more than 10 µM each time. In addition, the Selectivity in [6] and in test [7] was 10 in each case.
As to `CC(c1cccc(NS(C)(=O)=O)c1)c1c[nH]cn1` (configuration not stated), the “ED delta20” value in test [8] amounted to 234 nM/kg. In [4], this molecule came in with a pD2 of 5.38. This molecule also showed a Ki in [2] of more than 10 µM. The same molecule gave an Efficacy in test [5] of 92%. The Selectivity in test [6] came out at 10; in [7], 1. The Ratio in test [9] was determined as 3.4.
On to `CS(=O)(=O)Nc1ccc(F)c2c1CCCC2c1c[nH]cn1` (configuration not stated), for which, in test [8], the “ED delta20” value was 632 nM/kg. In test [4], the pD2 came out at 5.31. Besides, the Ki in test [2] was more than 10 µM. The molecule further registered an Efficacy in test [5] of 64%. For the same molecule, the Selectivity in test [6] is more than 32; in test [7], 10. For the same molecule, the Ratio in [9] was found to be 1.
Consider `O=S(=O)(Nc1cccc2c1CCCC2c1c[nH]cn1)C1CC1` (configuration not stated), for which the Ki is 0.537 µM in test [1], more than 10 µM in test [2] and 2.69 µM in test [3]. The pD2 in [4] was found to be 5.25. In test [5], this molecule gave an Efficacy of 51%. Besides, the Selectivity in [6] was more than 19; in test [7], 5.

For orientation: Ki means a measure of affinity in units of concentration, obtained from inhibition or displacement. Read a high Ki as weaker binding.
